Experimental data reported in ChEMBL document CHEMBL4351006, “A new exploration towards aminothiazolquinolone oximes as potentially multi-targeting antibacterial agents: Design, synthesis and evaluation acting on microbes, DNA, HSA and topoisomerase IV” (Eur J Med Chem, 2019).
In brackets after ≈: the same amount, converted by molar mass.

What was measured:
[1] = tested on: Aspergillus fumigatus; experiment: Antifungal activity against Aspergillus fumigatus assessed as reduction in fungal cell viability incubated for 24 hrs by two fold serial dilution method; assay type: functional
Outline: (§1)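 Broth two-fold serial dilution run to CLSI guidelines. Chloromycin, norfloxacin and fluconazole served as reference drugs.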

[2] = tested on: Candida parapsilosis; experiment: Antifungal activity against Candida parapsilosis ATCC 22019 assessed as reduction in fungal cell viability incubated for 24 hrs by two fold serial dilution method; conditions: Lodderomyces parapsilosis, ATCC 22019, 24 h
[3] = tested on: Acinetobacter baumannii; experiment: Antibacterial activity against Acinetobacter baumannii assessed as reduction in bacterial cell viability incubated for 24 hrs by two fold serial dilution method; assay type: functional; outline: as §1
[4] = tested on: Candida albicans; experiment: Antifungal activity against Candida albicans ATCC 90023 assessed as reduction in fungal cell viability incubated for 24 hrs by two fold serial dilution method; assay type: functional; conditions: ATCC 90023, 24 h; outline: as §1
[5] = tested on: Pseudomonas aeruginosa; experiment: Antibacterial activity against Pseudomonas aeruginosa assessed as reduction in bacterial cell viability incubated for 24 hrs by two fold serial dilution method; assay type: functional; outline: as §1
[6] = tested on: Staphylococcus aureus; experiment: Antibacterial activity against Staphylococcus aureus ATCC 25923 assessed as reduction in bacterial cell viability incubated for 24 hrs by two fold serial dilution method; assay type: functional; conditions: ATCC 25923, 24 h; outline: as §1
[7] = tested on: Staphylococcus aureus; experiment: Antibacterial activity against Staphylococcus aureus ATCC 29213 assessed as reduction in bacterial cell viability incubated for 24 hrs by two fold serial dilution method; assay type: functional; conditions: ATCC 29213, 24 h; outline: as §1
[8] = tested on: Escherichia coli; experiment: Antibacterial activity against Escherichia coli ATCC 25922 assessed as reduction in bacterial cell viability incubated for 24 hrs by two fold serial dilution method; assay type: functional; conditions: ATCC 25922, 24 h; outline: as §1
[9] = tested on: Candida tropicalis; experiment: Antifungal activity against Candida tropicalis assessed as reduction in fungal cell viability incubated for 24 hrs by two fold serial dilution method; assay type: functional; outline: as §1
[10] = tested on: Pseudomonas aeruginosa; experiment: Antibacterial activity against Pseudomonas aeruginosa ATCC 27853 assessed as reduction in bacterial cell viability incubated for 24 hrs by two fold serial dilution method; assay type: functional; conditions: ATCC 27853, 24 h; outline: as §1
[11] = tested on: Staphylococcus aureus; experiment: Antibacterial activity against methicillin resistant Staphylococcus aureus N315 assessed as reduction in bacterial cell viability incubated for 24 hrs by two fold serial dilution method; assay type: functional; conditions: N315, 24 h
Outline: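 MIC by two-fold serial dilution following CLSI, with chloromycin and norfloxacin as reference drugs.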

[12] = tested on: Escherichia coli; experiment: Antibacterial activity against Escherichia coli assessed as reduction in bacterial cell viability incubated for 24 hrs by two fold serial dilution method; assay type: functional; outline: as §1
[13] = tested on: Candida albicans; experiment: Antifungal activity against Candida albicans assessed as reduction in fungal cell viability incubated for 24 hrs by two fold serial dilution method; assay type: functional; outline: as §1
[14] = tested on: Klebsiella pneumoniae; experiment: Antibacterial activity against Klebsiella pneumoniae assessed as reduction in bacterial cell viability incubated for 24 hrs by two fold serial dilution method; assay type: functional; outline: as §1
[15] = tested on: Staphylococcus aureus; experiment: Antibacterial activity against Staphylococcus aureus assessed as reduction in bacterial cell viability incubated for 24 hrs by two fold serial dilution method; assay type: functional; outline: as §1
[16] = tested on: Enterococcus faecalis; experiment: Antibacterial activity against Enterococcus faecalis assessed as reduction in bacterial cell viability incubated for 24 hrs by two fold serial dilution method; assay type: functional; outline: as §1

| Structure (SMILES) | MIC [1] [µM] | MIC [2] [µM] | MIC [3] [µM] | MIC [4] [µM] | MIC [5] [µM] | MIC [6] [µM] | MIC [7] [µM] | MIC [8] [µM] | MIC [9] [µM] | MIC [10] [µM] | MIC [11] [µM] | MIC [12] [µM] | MIC [13] [µM] | MIC [14] [µM] | MIC [15] [µM] | MIC [16] [µM] |
| --- | --- | --- | --- | --- | --- | --- | --- | --- | --- | --- | --- | --- | --- | --- | --- | --- |
| CCn1cc(-c2csc(N)n2)c(=O)c2cc(F)c(N3CCN(C/C(=N/OC)c4ccc(OC)cc4)CC3)cc21 | 465 (≈ 256 µg/mL) | 465 (≈ 256 µg/mL) | 465 (≈ 256 µg/mL) | 465 (≈ 256 µg/mL) | 465 (≈ 256 µg/mL) | 465 (≈ 256 µg/mL) | 465 (≈ 256 µg/mL) | 232 (≈ 128 µg/mL) | 232 (≈ 128 µg/mL) | 465 (≈ 256 µg/mL) | 465 (≈ 256 µg/mL) | 465 (≈ 256 µg/mL) | 232 (≈ 128 µg/mL) | 465 (≈ 256 µg/mL) | 465 (≈ 256 µg/mL) | 232 (≈ 128 µg/mL) |
| CCn1cc(-c2csc(N)n2)c(=O)c2cc(F)c(N3CCN(CC(C)=O)CC3)cc21 | 575 (≈ 247 µg/mL) | 288 (≈ 124 µg/mL) | 288 (≈ 124 µg/mL) | 144 (≈ 61.9 µg/mL) | 288 (≈ 124 µg/mL) | 288 (≈ 124 µg/mL) | 575 (≈ 247 µg/mL) | 288 (≈ 124 µg/mL) | 288 (≈ 124 µg/mL) | 36 (≈ 15.5 µg/mL) | 72 (≈ 30.9 µg/mL) | 1150 (≈ 494 µg/mL) | 575 (≈ 247 µg/mL) | 72 (≈ 30.9 µg/mL) | 144 (≈ 61.9 µg/mL) | 288 (≈ 124 µg/mL) |
| CCn1cc(-c2csc(N)n2)c(=O)c2cc(N3CCN(C/C(C)=N/O)CC3)c(Cl)cc21 | 278 (≈ 128 µg/mL) | 278 (≈ 128 µg/mL) | 278 (≈ 128 µg/mL) | 139 (≈ 64.1 µg/mL) | 139 (≈ 64.1 µg/mL) | 17 (≈ 7.84 µg/mL) | 139 (≈ 64.1 µg/mL) | 278 (≈ 128 µg/mL) | 278 (≈ 128 µg/mL) | 555 (≈ 256 µg/mL) | 139 (≈ 64.1 µg/mL) | 69 (≈ 31.8 µg/mL) | 69 (≈ 31.8 µg/mL) | 139 (≈ 64.1 µg/mL) | 35 (≈ 16.1 µg/mL) | 139 (≈ 64.1 µg/mL) |
| OC(Cn1cncn1)(Cn1cncn1)c1ccc(F)cc1F [FLUCONAZOLE] | 836 (≈ 256 µg/mL) | 13 (≈ 3.98 µg/mL) | – | 7 (≈ 2.14 µg/mL) | – | – | – | – | 26 (≈ 7.96 µg/mL) | – | – | – | 13 (≈ 3.98 µg/mL) | – | – | – |
| CCn1cc(-c2csc(N)n2)c(=O)c2cc(N3CCN(C/C(=N/OC)c4ccc(Cl)cc4Cl)CC3)c(Cl)cc21 | 422 (≈ 256 µg/mL) | 422 (≈ 256 µg/mL) | 422 (≈ 256 µg/mL) | 845 (≈ 512 µg/mL) | 422 (≈ 256 µg/mL) | 422 (≈ 256 µg/mL) | 211 (≈ 128 µg/mL) | 422 (≈ 256 µg/mL) | 422 (≈ 256 µg/mL) | 422 (≈ 256 µg/mL) | 211 (≈ 128 µg/mL) | 422 (≈ 256 µg/mL) | 422 (≈ 256 µg/mL) | 422 (≈ 256 µg/mL) | 422 (≈ 256 µg/mL) | 211 (≈ 128 µg/mL) |
